Measured values from ChEMBL document CHEMBL4513216, “Probing the Open Global Health Chemical Diversity Library for Multistage-Active Starting Points for Next-Generation Antimalarials” (ACS Infect Dis, 2020).

Assay: Toxicity liver stage against HepG2, at 10uM
Format: cell-based
Set-up: test concentration 10 uM, cell line HepG2-A16-CD81EGFP
Conditions: human, HepG2-A16-CD81EGFP cells; read-out: INHIBITION
In short: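 Uninfected HepG2-A16-CD81EGFP cells, 3 × 10^3 per well, 1536-well, plated on prespotted compound at 10 μM final, parasite-free screening media added to match infected plates; puromycin 10 μM positive, DMSO 0.5% negative; run in parallel with 48 h PbLuc assay at 37 °C, 5% CO2; viability by CellTiter-Glo luminescence, normalized to controls.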
In the case of Cc1nc2ccn(C(C)C)c(=O)c2cc1C(=O)O, the cytotoxicity at 10 µM is reported as -43.6%.
With O=C(CCn1ccc2cc(Br)ccc21)NC[C@@H]1CCCN2CCCC[C@H]12 the cytotoxicity at 10 µM was 8.35%.
With O=c1c(NCc2ccco2)c(NCC(O)CN2CCOCC2)c1=O (configuration not stated) the cytotoxicity at 10 µM was -55.8%.
In the case of CCc1ccccc1N1CC(c2nnc(N)s2)CC1=O (configuration not stated), the cytotoxicity at 10 µM is reported as 0.502%.
In the case of CC(=O)N1CCN(C)CC(COCc2ccccc2)C1 (configuration not stated), the cytotoxicity at 10 µM is reported as -4.79%.
For CC(=O)N1CC2(CCCN(Cc3ccc(Cl)cc3)C2)Cc2ccccc21 (configuration not stated), the cytotoxicity at 10 µM was 10.6%.
In the case of Fc1cccc2c1CCC2NCc1ccc(N2CCOCC2)cc1 (configuration not stated), the cytotoxicity at 10 µM is reported as -14.7%.
With Cc1cc(N2CCC(NS(C)(=O)=O)CC2)nc(C(C)C)n1 the cytotoxicity at 10 µM was -3.36%.
Compound CCN(Cc1cccc(Cl)c1)Cc1ncc(C(C)(C)C)o1 has a cytotoxicity at 10 µM of 11.2%.
In the case of Cc1ccc(CCCC(=O)N2CC(=O)Nc3cccnc32)s1, the cytotoxicity at 10 µM is reported as -36.6%.
In the case of Cc1cc(NC(N)=O)ccc1OCC(F)(F)F, the cytotoxicity at 10 µM is reported as -0.883%.
Cc1cnn(C2CN(CCCOc3ccc(C#N)cc3)C2)c1 gave a cytotoxicity at 10 µM of 4.09%.
For Cc1c(COC(C)C)cccc1NC(=O)N1CCCC(CO)C1 (configuration not stated), the cytotoxicity at 10 µM was -5.44%.
For Cc1ccc2ncn(CC(O)CN3CCC(C)CC3)c(=O)c2c1 (configuration not stated), the cytotoxicity at 10 µM was -0.539%.
O=C(c1sccc1C1CC1)N1CCN(c2ncccn2)CC1 gave a cytotoxicity at 10 µM of -6.87%.
For O=C(c1ccc(-n2cccn2)c(F)c1)N1CCCN2CCCC2C1 (configuration not stated), the cytotoxicity at 10 µM was -3.9%.
Cc1cc(NC2CCc3nc(C(C)C)nn3C2)n2ncnc2n1 (configuration not stated) gave a cytotoxicity at 10 µM of 13.4%.
O=C(Cc1ccc2c(c1)OCO2)N1CCN(c2ccncc2)CC1 gave a cytotoxicity at 10 µM of -22.9%.
CCn1cnnc1C1CCN(C(=O)c2ccc(OC(C)C)nc2)CC1 gave a cytotoxicity at 10 µM of 1.14%.
In the case of CC(C)(C)OCCN(Cc1cccc(O)c1)C1CCC(O)CC1 (configuration not stated), the cytotoxicity at 10 µM is reported as 8.22%.
CCn1ccnc1S(=O)(=O)Cc1ccc(C(N)=O)cc1 showed a cytotoxicity at 10 µM of -3.8%.
In the case of COc1ccc(CNC(=O)c2ccc(Br)cn2)cc1, the cytotoxicity at 10 µM is reported as -18%.
CC(=O)NCCC(=O)Nc1sccc1C(=O)C(C)(C)C gave a cytotoxicity at 10 µM of -46.3%.
CN(C)c1ncc(CNC(=O)Nc2ccccc2F)n1C gave a cytotoxicity at 10 µM of -46.9%.
Compound CC(C1CC1)N(C)C(=O)CCn1cccn1 (configuration not stated) has a cytotoxicity at 10 µM of -2.37%.
With CN(C)c1ccc(CCCNC(=O)Nc2ccc(C#N)cc2)cc1 the cytotoxicity at 10 µM was -1.14%.
Work on CC(C)C1CN(Cc2nccn2C)CCC(=O)N1CC1CC1 (configuration not stated) yielded a cytotoxicity at 10 µM of -13.7%.
With Cc1ccc(CN(Cc2ccccn2)C(=O)CCC2CCCN(C)C2)s1 (configuration not stated) the cytotoxicity at 10 µM was 18.3%.
With Cc1cccnc1N1CCN(C(=O)CCc2ccccn2)CC1 the cytotoxicity at 10 µM was -12.1%.
Work on Cc1ccc([C@@H]2CN(C(=O)CCc3ccco3)C[C@H]2N(C)C)cc1 yielded a cytotoxicity at 10 µM of 3.13%.
Work on CN1CCC(Cc2noc(CC3CC3)n2)CC1 yielded a cytotoxicity at 10 µM of -9.96%.
Compound CSc1ccc(CNC(=O)C2CC(=O)N(C(C)(C)C)C2)cc1 (configuration not stated) has a cytotoxicity at 10 µM of 4.69%.
For COc1ccnc(N2CCC3(CCCN(C(C)C)C3=O)C2)n1 (configuration not stated), the cytotoxicity at 10 µM was -8.7%.
Work on CC(C)Cc1cc(-c2cc(-c3ccc[nH]3)nc(N)c2C#N)n[nH]1 yielded a cytotoxicity at 10 µM of 14.3%.
In the case of COc1cc(C)cc(C(C(=O)O)N(C)Cc2cnn(C)c2)c1OC (configuration not stated), the cytotoxicity at 10 µM is reported as 7.87%.
Compound CC(=O)NCCOc1cccc(Br)c1 has a cytotoxicity at 10 µM of -3.06%.
COc1ccc(F)c(-c2cc(O)nc(N)n2)c1 showed a cytotoxicity at 10 µM of 2.05%.
With CN(C)CC1(O)CCN(S(=O)(=O)c2ccc(F)c(F)c2)C1 (configuration not stated) the cytotoxicity at 10 µM was -0.954%.
Compound Fc1ccc(-c2nc(CNC3CCc4ncnn4C3)cs2)cc1 (configuration not stated) has a cytotoxicity at 10 µM of -4.92%.
CC(Cn1ccnc1)NC(=O)N1CCN(Cc2cccs2)CC1 (configuration not stated) gave a cytotoxicity at 10 µM of -5.36%.
CCN(Cc1cccc(C)c1)Cc1nc2c(cnn2C)c(=O)[nH]1 showed a cytotoxicity at 10 µM of -21.6%.
For COc1cccc(-n2nnc(C(=O)N3CCNC(=O)C3)c2C)c1, the cytotoxicity at 10 µM was -10.3%.
In the case of CCn1ccnc1CNCC1CCCN1c1cccnn1 (configuration not stated), the cytotoxicity at 10 µM is reported as -1.28%.
For CCc1noc(C(C)N2CCOCC2)n1 (configuration not stated), the cytotoxicity at 10 µM was -6.5%.
Work on c1ccc2cc(OCCN3CCOC(Cn4cncn4)C3)ccc2c1 (configuration not stated) yielded a cytotoxicity at 10 µM of 4.6%.
Cc1cn2c(n1)CCC(NC(=O)c1cc(C(C)C)no1)C2 (configuration not stated) gave a cytotoxicity at 10 µM of -2.12%.
CN1[C@H](CN2CCCC2)C[C@@H]2CN(C(=O)Cc3cccs3)CC[C@@H]21 gave a cytotoxicity at 10 µM of 4.99%.
